Measurements taken from ChEMBL document CHEMBL1777798, “Novel fungicidal benzylsulfanyl-phenylguanidines” (Bioorg Med Chem Lett, 2011).
Values after ≈ are worked out from the molar mass of the structure shown.

Key:
Candida albicans [1] = experiment: Fungicidal activity against Candida albicans SC5314 assessed as concentration required to less than 0.1% survival of organism after 2 hrs; type: functional; conditions: SC5314, 2 h
Method in brief: (§1)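 C. albicans SC5314 or C. glabrata BG2 exposed to compounds. Cells then washed and plated on YPD (1% yeast extract, 2% peptone, 2% glucose) for CFU counts. MFC = minimal concentration leaving <0.1% survival relative to DMSO control.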

Nakaseomyces glabratus = experiment: Fungal activity against Candida glabrata BG2 assessed as concentration required to less than 0.1% survival of organism after 2 hrs; type: functional; conditions: BG2, 2 h; method in brief: as §1
Candida albicans [2] = experiment: Fungicidal activity against Candida albicans SC5314-infected Caenorhabditis elegans L4 larvae model assessed as survival of worms at 60 uM after 5 days relative to day 0; type: functional
Method in brief: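 C. elegans L4 larvae fed 4 h on YPD agar lawns of C. albicans SC5314 (overnight culture spread, 16 h at 37 °C). Worms washed in M9 buffer and incubated with compound at 60 μM or DMSO control. Living worms counted daily; % survival relative to day 0. Mean ±SEM of duplicates; experiments run at least twice.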

[3] = Toxicity in glp-4delta sek-1 delta double mutant Caenorhabditis elegans model assessed as survival at 50 uM after 11 days relative to day 0; type: organism-based; conditions: in vivo
Method in brief: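 glp-4Δsek-1Δ C. elegans grown on NGM/OP50 E. coli plates to L4 and washed in M9 buffer (with cholesterol and kanamycin). 40–50 worms per well in 1 mL M9 with compound at 50 μM or DMSO (0.5%) control. Survival counted daily, relative to day 0. Mean ±SEM of duplicates; experiments run at least twice.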

[4] = Antimicrobial activity against mixed Candida albicans SC5314/Staphylococcus epidermidis assessed as biofilm eradication after 24 hrs; type: functional
Method in brief: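 Mixed biofilm of C. albicans SC5314 and S. epidermidis (50/50). Overnight cultures suspended in 1/20 TSB at OD590 0.5 and mixed. 24 h adhesion, planktonic cells removed, then 48 h growth in fresh 1/20 TSB. Mature biofilms exposed 24 h to compound in PBS. Biomass read by crystal violet staining. BEC50 = concentration eradicating 50% of biofilm.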

Candida albicans [5] = experiment: Fungicidal activity against Candida albicans SC5314 assessed as biofilm eradication after 24 hrs; type: functional

Structure (SMILES)	MFC (Candida albicans [1])	MFC (Nakaseomyces glabratus)	survival at 60 µM (Candida albicans [2])	survival at 264 h, 50 µM [3]	BBC50 [4]	BBC50 (Candida albicans [5])
N=C(N)Nc1ccccc1SCc1cc(Br)cc(Br)c1	50 µM (≈ 20.8 µg/mL)	50 µM (≈ 20.8 µg/mL)	–	–	–	–
Brc1cc(Br)cc(CSc2ccc(N=C(NC3CCCCC3)NC3CCCCC3)cc2)c1	5 µM (≈ 2.9 µg/mL)	5 µM (≈ 2.9 µg/mL)	49%	51%	–	–
N=C(N)Nc1ccccc1SCc1ccc(Cl)cc1	> 100 µM	> 100 µM	–	–	–	–
N=C(N)Nc1ccc(SCc2ccc(Cl)cc2)cc1	50 µM (≈ 14.6 µg/mL)	50 µM (≈ 14.6 µg/mL)	–	–	–	–
N=C(N)NC(=N)Nc1ccc(SCc2cc(Br)cc(Br)c2)cc1	> 100 µM	> 100 µM	–	–	–	–
N=C(N)NC(=N)Nc1cccc(SCc2ccc(Cl)cc2)c1	50 µM (≈ 16.7 µg/mL)	50 µM (≈ 16.7 µg/mL)	–	–	–	–
Nc1ccc(SCc2cc(Br)cc(Br)c2)cc1	> 100 µM	> 100 µM	–	–	–	–
Cl.N=C(N)NC(=N)Nc1cccc(SCc2cc(Br)cc(Br)c2)c1	5 µM	10 µM	15.4%	5%	55 µM	–
Nc1ccccc1SCc1cc(Br)cc(Br)c1	> 100 µM	> 100 µM	–	–	–	–
Nc1ccc(SCc2ccc(Cl)cc2)cc1	> 100 µM	> 100 µM	–	–	–	–
Clc1ccc(CSc2ccc(N=C(NC3CCCCC3)NC3CCCCC3)cc2)cc1	> 100 µM	> 100 µM	–	–	–	–
OC(Cn1cncn1)(Cn1cncn1)c1ccc(F)cc1F [FLUCONAZOLE]	> 100 µM	> 100 µM	–	–	>240 µM	>240 µM
Nc1ccccc1SCc1ccc(Cl)cc1	> 100 µM	> 100 µM	–	–	–	–
N=C(N)Nc1ccc(SCc2cc(Br)cc(Br)c2)cc1	50 µM (≈ 20.8 µg/mL)	50 µM (≈ 20.8 µg/mL)	–	–	–	–
N=C(N)Nc1cccc(SCc2cc(Br)cc(Br)c2)c1	50 µM (≈ 20.8 µg/mL)	50 µM (≈ 20.8 µg/mL)	–	–	–	–
Brc1cc(Br)cc(CSc2cccc(N=C(NC3CCCCC3)NC3CCCCC3)c2)c1	5 µM (≈ 2.9 µg/mL)	5 µM (≈ 2.9 µg/mL)	55.5%	33%	–	–
N=C(N)Nc1cccc(SCc2ccc(Cl)cc2)c1	100 µM (≈ 29.2 µg/mL)	100 µM (≈ 29.2 µg/mL)	–	–	–	–
N=C(N)NC(=N)Nc1ccc(SCc2ccc(Cl)cc2)cc1	50 µM (≈ 16.7 µg/mL)	50 µM (≈ 16.7 µg/mL)	–	–	–	–
Clc1ccc(CSc2ccccc2N=C(NC2CCCCC2)NC2CCCCC2)cc1	> 100 µM	50 µM (≈ 22.8 µg/mL)	–	–	–	–
Clc1ccc(CSc2cccc(N=C(NC3CCCCC3)NC3CCCCC3)c2)cc1	5 µM (≈ 2.28 µg/mL)	5 µM (≈ 2.28 µg/mL)	18.5%	19%	–	–
Brc1cc(Br)cc(CSc2ccccc2N=C(NC2CCCCC2)NC2CCCCC2)c1	5 µM (≈ 2.9 µg/mL)	50 µM (≈ 29 µg/mL)	–	–	–	–
